Compound activity deposited in PubChem BioAssay by Broad Institute.
PDI inh – PDI (human) enzyme inhibition. hit rate 0.052% among 350,000. P07237. PDI insulin aggregation turbidity, A650, 90 min. inhibition, % at 10 µM;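 active = mean inhibition across replicates of 30% or more, whatever share of single replicates reach that level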
rRNA inh HTS – inhibitors of bacterial rRNA selective over humanized ribosomes. E. coli WT GFP vs humanized-ribosome RFP mutants, fluorescence, 24 h; stronger effect = lower value; DMSO median 0, no signal -100. GFP signal change (wild-type ribosome), % (no concentration beside the values). hit rate 1.6% among 350,000;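 active = significant combined selectivity score with lowered wild-type GFP, culture density cut under 30%, mutant RFP and density less affected; inactive = any of these conditions unmet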
HIV Env fusion – HIV envelope-mediated fusion inhibition; hit rate 1.1% among 360,000; inhibition, % at 12.3 µM; HeLa-JRFL Env/CEM21 cell fusion, luciferase;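 active = mean replicate inhibition score of at least 50 and every replicate individually at or above 50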;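 note: 0% = plate neutral controls and 100% = maraviroc near 300 nM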
PvdQ acylase – blocks Pseudomonas aeruginosa PvdQ acylase activity. hit rate 0.063% among 340,000. purified PvdQ acylase, fluorescence plate reader. inhibition, % at 10 µM; in the data active = inhibition above about 30%, passing the limit was not always enough;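 note: 0% = vehicle neutral wells and 100% = reference inhibitor wells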
FN deposit inh – fibronectin deposition inhibition | AH1F fibroblasts, Alexa488-fibronectin deposition fluorescence, overnight | hit rate 0.086% among 350,000 | AID 743247 | inhibition, % at 12.6 µM;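 active = mean inhibition across replicates of 30% or more, regardless of how many single replicates reach that level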;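 note: positive control wells lacked labelled fibronectin entirely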
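Material: AH1F fibroblast monolayer depositing Alexa488-labelled fibronectin into matrix | Input: 10000 AH1F cells/well | Medium: DMEM plus 2% serum, read in PBS | Reagent: Alexa488-fibronectin, 24 nM final in well | Compound dosing: One dose per compound, pinned | Schedule: 1 h adhesion, overnight exposure | Measured by: Fluorescence at 485 nm excitation, 525 nm emission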
ERp5 block – inhibitors of human ERp5. Q15084. ERp5 insulin aggregation, absorbance 650 nm, 90 min. inhibition, % at 9.99 µM. hit rate 0.05% among 350,000;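 active = mean replicate inhibition above about 25%, with every replicate also reaching it, limit read from the data, passing the limit was not always enough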
Target sequence (Q15084 whole entry, looked up): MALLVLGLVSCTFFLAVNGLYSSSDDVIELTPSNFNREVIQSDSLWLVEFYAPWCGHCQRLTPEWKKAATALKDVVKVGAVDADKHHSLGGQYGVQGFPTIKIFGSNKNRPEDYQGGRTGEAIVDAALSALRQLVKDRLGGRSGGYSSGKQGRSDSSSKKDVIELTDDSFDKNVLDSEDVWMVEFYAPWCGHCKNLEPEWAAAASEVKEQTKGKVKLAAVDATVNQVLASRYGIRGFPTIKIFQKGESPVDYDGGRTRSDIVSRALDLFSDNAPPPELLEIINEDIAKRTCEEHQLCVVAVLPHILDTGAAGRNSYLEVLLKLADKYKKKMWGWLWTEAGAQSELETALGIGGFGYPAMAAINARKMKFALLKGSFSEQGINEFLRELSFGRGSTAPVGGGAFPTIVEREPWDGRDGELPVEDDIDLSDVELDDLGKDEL
An asterisk follows results filed as active; nt = not tested or not shown; [ ] = another dose, or the depositor's remark. A selection: hits, their analogues and other compounds. The true share with any hit is near 2.2%.

SMILES	PDI inh	rRNA inh HTS	HIV Env fusion	PvdQ acylase	FN deposit inh	ERp5 block
COc1cccc(OC)c1OCCCCCc1c(C)n[nH]c1C	3	nt	nt	-11	nt	nt
CCOc1ccc(NC(=S)NCc2ccco2)cc1	-1	-19*	-4	-14	1	-6
CNc1cc([N+](=O)[O-])ccc1OCc1ccccc1	-5	0	-12	-4	-5	2
COc1cccc(S(=O)(=O)N2CC[C@@H]3[C@H](CO)N(C)c4ccc(C#Cc5cccnc5)cc4[C@@H]32)c1	nt	-2	nt	nt	-1	-3
CNc1snc(C)c1C(=O)OC(C)C(=O)Nc1cccc(OC)c1 (configuration not stated)	-6	nt	nt	2	0	-4
CN(C)C(=O)CCC(=O)N1CCCC(C(=O)c2ccc3c4c(cccc24)CC3)C1 (configuration not stated)	6	-10	80*	-9	nt	-19
O=C(Cc1ccccc1)N[C@@H]1C=C[C@H](CC(=O)N2CCCCC2)O[C@@H]1CO	nt	2	57*[16.7 µM]	nt	7	3
O=C(NC1CCCCCCC1)c1cc([N+](=O)[O-])ccc1Cl	2	-4	-1	42*	6	-1
COC(=O)c1cc(S(=O)(=O)N(C)C2CCCCC2)oc1C	-2	-27*	12	nt	-9	2
N/C(=N\OC(=O)c1ccc(Cl)cc1[N+](=O)[O-])c1cccnc1	-3	-22*	-48	-13	5	1
C[C@H]1CN([C@@H](C)CO)S(=O)(=O)c2ccc(C#CC3(O)CCCC3)cc2O[C@H]1CN(C)C(=O)Cc1ccccc1	nt	-4	-46[16.7 µM]	nt	nt	-2
COc1ccccc1N(C)S(=O)(=O)c1ccc(Cl)c(C(=O)NCC2(N(C)C)CCCCC2)c1	-2	0	95*	-3	10	-2
O=C(Nc1ccncc1)C1CC(=O)N(c2ccccc2)C1 (configuration not stated)	-6	1	4	-13	-16	28*
COC(=O)c1cc(NC(=O)c2cc(-c3ccccc3Cl)oc2C(F)(F)F)ccc1N1CCOCC1	1	-32*	-6	-4	4	-4
COc1ccccc1N1CCN(Cc2ccc(OC)c(OC)c2OC)CC1	3	nt	-16	5	-1	nt
COc1ccc(NC(=O)N(C)C[C@@H]2Oc3ccc(NC(=O)Nc4ccc(F)cc4)cc3CC(=O)N([C@H](C)CO)C[C@@H]2C)cc1	nt	2	5[16.7 µM]	nt	nt	-2
COc1ccc(CN(C)C[C@H]2OCCCC[C@H](C)Oc3ccc(NC(=O)c4ccccc4)cc3C(=O)N([C@@H](C)CO)C[C@H]2C)cc1	nt	3	-2[16.7 µM]	nt	nt	2
CC(=O)N1CC2(C1)[C@H](c1ccc(-c3ccc(F)cc3)cc1)[C@H](CO)N2C(C)=O	nt	-3	nt	nt	nt	2
C[C@@H]1CN([C@@H](C)CO)C(=O)Cc2cc(NS(=O)(=O)c3ccc(Cl)cc3)ccc2O[C@@H]1CN(C)S(C)(=O)=O	nt	0	-31[16.7 µM]	nt	nt	-1
CCN(CC)S(=O)(=O)c1ccc(N2CCCC2)c(NC(=O)Cc2cc(OC)c(OC)c(OC)c2)c1	-10	4	97*	-5	-10	1
COc1cccc(C2c3cc4c(cc3OC(N3CCCC3)C2C)OCO4)c1O (configuration not stated)	-2	-20*	-2	-20	11	5
Cc1ccc(S(=O)(=O)Nc2ccc3c(c2)CC(=O)N([C@H](C)CO)C[C@@H](C)[C@H](CN(C)C(=O)NC(C)C)O3)cc1	nt	4	nt	nt	nt	-6
NC(=O)N/N=C1\c2ccccc2-c2c(C(N)=O)cccc21	-1	-4	8	15	-3	-4
C=C(C)CN(CC)c1nc(N)c2c(N)nc3c(c2c1C#N)CC(=O)N3C12CC3CC(CC(C3)C1)C2	1	nt	80*	-6	-11	nt
C[C@H]1CN([C@@H](C)CO)C(=O)c2cc(-c3cncnc3)cnc2O[C@@H]1CN(C)CC1CCCC1	nt	2	-16[16.7 µM]	nt	nt	-5
SMILES	PDI inh	rRNA inh HTS	HIV Env fusion	PvdQ acylase	FN deposit inh	ERp5 block
O=C(N[C@H]1CC[C@H](CC(=O)N2CCc3ccccc3C2)O[C@@H]1CO)C1CC1	nt	0	4[16.7 µM]	nt	-11	-6
NC(=O)C1CCN(C2=C(NS(=O)(=O)c3ccc(Br)cc3)C(=O)c3ccccc3C2=O)CC1	-4	-31*	-5	-10	-13	1
Cc1ccc(OCC(=O)Nc2c3c(nn2C(C)(C)C)CS(=O)(=O)C3)cc1	3	7	58*	-18	0	-4
CN(C)C(=O)C[C@@H]1C[C@@H]2c3cc(NC(=O)NC4CCCCC4)ccc3O[C@@H]2[C@@H](CO)O1	nt	-1	23[16.7 µM]	nt	-1	2
Cc1ccc(S(=O)(=O)Nc2ccc3c(c2)C(=O)N([C@@H](C)CO)C[C@@H](C)[C@H](CN(C)C(=O)C2CCCCC2)OCCCC[C@@H](C)O3)cc1	nt	-2	16[16.7 µM]	nt	-6	1
COc1cccc(-c2nnc3sc(C4CCCCC4)nn23)c1	2	nt	123*	-9	18	nt
O=C(N/N=C/c1ccc2c(c1)OCO2)c1ccc(Br)o1	-11	nt	-48	-13	8	nt
Cc1cc(C(=O)COc2cc(F)ccc2[N+](=O)[O-])c(C)n1C1CC1	9	-29*	-1	-6	nt	2
CN1c2ccc(C#Cc3cccnc3)cc2[C@H]2[C@H](CCN2S(=O)(=O)c2cccc(F)c2)[C@@H]1CO	nt	-5	nt	nt	-9	1
C(=C\c1ccccc1)/CN1CCN(c2ncnc3c2oc2ccccc23)CC1	0	nt	78*	8	19	nt
O=C(NCCNS(=O)(=O)c1ccc(Cl)cc1)c1cc(OCC(F)(F)F)ccc1OCC(F)(F)F	3	nt	125*	-15	-15	nt
Cc1cc2c(NC(=O)Nc3ccc(C(C)(C)C)cc3)cccc2nn1	15	-33*	-12	2	-16	-2
COc1ccccc1NC(=O)N(C)C[C@@H]1OCc2ccccc2-c2ccccc2C(=O)N([C@@H](C)CO)C[C@H]1C	nt	-2	-11[16.7 µM]	nt	-4	nt
CC(=O)N[C@H]1CC[C@@H](CCNC(=O)C2CCCCC2)O[C@H]1CO	nt	1	nt	nt	nt	5
CCOC(=O)c1c(CS(=O)(=O)c2ccccc2)n(C)c2cc(Br)c(O)c(CN(C)C)c12	2	-9	67*	-4	-5	1
COc1ccc2c3c([nH]c2c1)[C@H](CO)N(Cc1ccncc1)CC31CCN(C(=O)CN(C)C)CC1	nt	6	nt	nt	nt	6
Cc1cc(N2C(=O)C(O)=C(C(=O)c3ccco3)C2c2cccc(Cl)c2)no1 (configuration not stated)	-3	-32*	2	4	-5	2
O=S(=O)(Nc1ccc(N2CCCCC2)cc1)c1ccc(F)cc1	0	-36*	-3	nt	1	3
CC(C)Oc1ccc(C(=O)NC(=S)Nc2ccc(Cl)c(C(=O)O)c2)cc1	3	-21*	12	-14	-3	-1
Cc1ccc(S(=O)(=O)N(C)CC(=O)NCCCc2ccccc2)cc1	-32	-24*	-1	-12	0	-2
CCN(CC)S(=O)(=O)c1ccc(N2CCOCC2)c(NC(=O)c2ccc(OC)c([N+](=O)[O-])c2)c1	-1	3	-7	-5	1	-8
Cc1ccc(C(O)(c2ccccc2)c2ccccc2C(C)N(C)C)c(C)c1 (configuration not stated)	3	nt	79*	6	12	nt
